Data taken from ChEMBL document CHEMBL4038336 (J Med Chem, 2017).
Active and inactive are the calls of the source.

Experiments:
[1] = Half life in swine brain at 10 uM after 30 to 60 mins by LC-MS/MS analysis; assay type: ADME, tissue-based, Sus scrofa; conditions: pig
Outline: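 Prodrugs at 10 µM spiked into swine brain homogenate (1% w/v) and incubated at 37 °C with orbital shaking. Triplicate aliquots were taken at 0, 30 and 60 min and quenched with ice-cold acetonitrile containing losartan IS. Prodrug was measured by LC-MS/MS as the analyte/IS peak-area ratio. t1/2 = 0.693/Kel, with Kel the slope of ln % remaining versus time.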

[2] = AUC (0 to t) in swine at 1.6 mg/kg, iv infusion via saphenous vein after 5 to 60 mins by LC-MS/MS analysis; assay type: ADME, organism-based, Sus scrofa; conditions: pig, in vivo
Outline: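 DON (1.6 mg/kg) or molar-equivalent prodrug in sterile saline with 5% ethanol and 5% Tween 80, given as 1 h iv infusion via saphenous catheter to swine (n = 1/dose). Plasma from jugular central venous catheter at predose, 5, 15, 30, 45, 60 min. DON extracted with methanol plus glutamate-d5 IS, dabsyl chloride derivatized, quantified by LC-MS/MS; AUC0–t from plasma profile.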

[3] = Total drug uptake in swine brain at 1.6 mg/kg, iv infusion via saphenous vein after 60 mins by LC-MS/MS analysis; assay type: ADME, organism-based, Sus scrofa; conditions: pig, in vivo, 1 h
Outline: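 Anaesthetised swine, n = 2/dose. Infusion iv via saphenous vein over 1 h at 1.6 mg/kg or molar equivalent, in saline with 5% ethanol and 5% Tween 80. Animals were euthanised 60 min post-infusion and frontal cortex sampled. Extraction used methanol with glutamate-d5, then dabsyl chloride derivatisation (pH 9.0, 60 °C, 15 min) and LC–QTOF-MS.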

[4] = system: Mus musculus; test: (§1) Decrease in cognitive decline in C57BL/6J mouse EcoHIV associated neurocognitive disorder model assessed as decrease in latency to escape to hidden platform at 1 mg/kg, […] starting 1 day prior to EcoHIV infection and continuing every other day till day 30 measured after 30 days post infection by radial arm water maze test; assay type: functional, organism-based
[5] = Unbound drug level in swine brain at 1.6 mg/kg, iv infusion via saphenous vein after 60 mins by LC-MS/MS analysis; assay type: ADME, organism-based, Sus scrofa; conditions: pig, in vivo, 1 h
Outline: (§2)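 Swine, n = 2/dose. Dosing was iv infusion over 1 h (1.6 mg/kg or molar equivalent), with brain and plasma taken 60 min post-infusion and totals measured by LC–MS/MS after dabsyl derivatisation. Free levels were calculated from the totals using ultrafiltration-derived bound fractions for brain and plasma (10 µM, 37 °C, 30 min).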

[6] = system: Mus musculus; test: Toxicity in EcoHIV-infected C57BL/6J mouse assessed as change in motor function at 1 mg/kg, […] starting 1 day prior to EcoHIV infection and continuing every other day till day 30 measured after 30 days post infection; assay type: organism-based; conditions: in vivo, 720 h
[7] = system: Plasma; test: Protein binding in swine plasma at 10 uM after 30 mins by ultrafiltration method; assay type: ADME, cell-free, Sus scrofa; conditions: pig, 0.5 h
Outline: (§3)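 Drug was spiked at 10 µM into swine plasma or swine brain homogenate and held 30 min at 37 °C. Samples were ultrafiltered (30 kDa cutoff) by centrifugation for 45 min at 37 °C, 1800g. Filtrate and unfiltered matrix were extracted and quantified by LC–MS/MS. Fraction unbound = Cu/Ct × 100.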

[8] = Protein binding in swine brain at 10 uM after 30 mins by ultrafiltration method; assay type: ADME, tissue-based, Sus scrofa; conditions: pig, 0.5 h; outline: as §3
[9] = system: Human immunodeficiency virus; test: Effect on EcoHIV viral DNA load in infected C57BL/6J mouse brain at 1 mg/kg, […] starting 1 day prior to EcoHIV infection and continuing every other day till day 30 measured after 30 days post infection by qPCR method; assay type: organism-based; conditions: in vivo, 720 h
[10] = system: Mus musculus; test: Toxicity in EcoHIV-infected C57BL/6J mouse assessed as change in body weight at 1 mg/kg, […] starting 1 day prior to EcoHIV infection and continuing every other day till day 30 measured after 30 days post infection; assay type: organism-based; conditions: in vivo, 720 h
[11] = system: Mus musculus; test: Toxicity in EcoHIV-infected C57BL/6J mouse assessed as diarrhea at 1 mg/kg, […] starting 1 day prior to EcoHIV infection and continuing every other day till day 30 measured after 30 days post infection; assay type: organism-based; conditions: in vivo, 720 h
[12] = system: Mus musculus; test: Effect on latency to escape to visible platform in C57BL/6J mouse EcoHIV associated neurocognitive disorder model at 1 mg/kg, […] starting 1 day prior to EcoHIV infection and continuing every other day till day 30 measured after 30 days post infection by radial arm water maze test; assay type: organism-based; conditions: in vivo, 720 h
Outline: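 Same mice, dosing and EcoHIV or sham inoculation as the maze study. After the hidden-platform radial arm water maze testing, latency to reach a visible platform in the same context was timed. This serves as a control for vision, motivation and swimming ability.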

[13] = system: Plasma; test: Unbound plasma concentration in swine at 1.6 mg/kg, iv infusion via saphenous vein after 60 mins by LC-MS/MS analysis; assay type: ADME, organism-based, Sus scrofa; conditions: pig, in vivo, 1 h; outline: as §2
[14] = Ratio of unbound drug level in swine brain to plasma at 1.6 mg/kg, iv infusion via saphenous vein after 60 mins by LC-MS/MS analysis; assay type: ADME, organism-based, Sus scrofa; conditions: pig
Outline: (§4)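 Free DON was derived from total swine brain and plasma levels at 60 min after 1.6 mg/kg-equivalent iv infusion. Unbound fraction came from ultrafiltration: DON 10 µM spiked into swine plasma or brain homogenate, 30 min at 37 °C, centrifuged through a 30 kDa cut-off filter at 37 °C for 45 min. fu = Cu/Ct × 100 by LC-MS/MS.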

[15] = Ratio of total drug level in swine cerebrospinal fluid to plasma at 1.6 mg/kg, iv infusion via saphenous vein after 60 mins by LC-MS/MS analysis; assay type: ADME, organism-based, Sus scrofa, CSF/Plasma; conditions: pig
Outline: (§5)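 Swine received DON 1.6 mg/kg or molar-equivalent prodrug by 1 h iv saphenous infusion in saline/5% ethanol/5% Tween 80 (n = 1/dose). Plasma was sampled via jugular catheter. CSF was taken from the cisterna magna at 60 min postdose. DON was methanol-extracted, dabsyl-derivatized and quantified by LC-MS/MS.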

[16] = Total plasma concentration in swine at 1.6 mg/kg, iv infusion via saphenous vein after 60 mins by LC-MS/MS analysis; assay type: ADME, organism-based, Sus scrofa; conditions: pig
Outline: (§6)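 Terminal swine study using the same 1 h iv dosing, 1.6 mg/kg DON or molar equivalent (n = 2/dose). Animals were euthanized with pentobarbital/phenytoin at 60 min postinfusion. Plasma and full-thickness frontal cortex were collected. DON was quantified by LC-MS/MS after methanol extraction with glutamate-d5 IS and dabsyl chloride derivatization. Values are mean ± SEM.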

[17] = system: Human immunodeficiency virus; test: Increase in EcoHIV viral DNA load in infected C57BL/6J mouse spleen at 1 mg/kg, […] starting 1 day prior to EcoHIV infection and continuing every other day till day 30 measured after 30 days post infection by qPCR method; assay type: organism-based; conditions: in vivo, 720 h
[18] = system: Mus musculus; test: Toxicity in EcoHIV-infected C57BL/6J mouse assessed as change in visual impairment at 1 mg/kg, […] starting 1 day prior to EcoHIV infection and continuing every other day till day 30 measured after 30 days post infection; assay type: organism-based; conditions: in vivo, 720 h
[19] = Fraction unbound in swine brain at 1.6 mg/kg, iv infusion via saphenous vein after 60 min post-infusion by LC-MS/MS analysis; assay type: ADME, organism-based, Sus scrofa; conditions: pig, in vivo, 1 h
[20] = system: Mus musculus; test: as §1, with “number of errors across learning trial 1” for “latency”, “4 and retention trial” for “escape to hidden platform”; assay type: functional, organism-based
Outline: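 Male C57BL/6J mice, 5 weeks old, n = 8/group. Dosing was 1 mg/kg ip every other day, starting 1 day before ip EcoHIV (2 × 10^6 pg p24) or PBS sham, and continued through testing. From day 30 p.i., radial arm water maze: daily four 60 s learning trials, then a 60 s retention test after 30 min rest. Hidden platform arm rotated daily. Values are last-3-day averages.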

[21] = Total drug uptake in swine cerebrospinal fluid at 1.6 mg/kg, iv infusion via saphenous vein after 60 mins by LC-MS/MS analysis; assay type: ADME, organism-based, Sus scrofa; conditions: pig, read-out: Drug uptake; outline: as §5
[22] = Ratio of total drug level in swine cerebrospinal fluid to unbound plasma concentration in swine at 1.6 mg/kg, iv infusion via saphenous vein after 60 mins by LC-MS/MS analysis; assay type: ADME, organism-based, Sus scrofa; conditions: pig, in vivo, 1 h
[23] = Ratio of total drug level in swine cerebrospinal fluid to unbound drug level in swine brain at 1.6 mg/kg, iv infusion via saphenous vein after 60 mins by LC-MS/MS analysis; assay type: ADME, organism-based, Sus scrofa; conditions: pig, in vivo, 1 h; outline: as §4
[24] = Ratio of total drug level in swine brain to plasma at 1.6 mg/kg, iv infusion via saphenous vein after 60 mins by LC-MS/MS analysis; assay type: ADME, organism-based, Sus scrofa; conditions: pig, read-out: BPR; outline: as §6

SMILES | half-life at 10 µM [1] [min] | AUC(0-t) [2] [µM·h] | Drug uptake [3] [nmol/g] | Drug uptake(free) [5] [nmol/g] | Cp(f) [13] [nmol/mL] | Kp uu at 1 h [14] | Kp at 1 h [15] | concentration at 1 h [16] [µM] | Drug uptake(free) [19] [nmol/g] | concentration at 1 h [21] [nM] | also measured
CC(C)OC(=O)[C@H](CCC(=O)C=[N+]=[N-])NC(=O)O[C@H](C)OC(=O)C(C)(C)C | 75 | 8 |  |  |  |  |  |  |  |  | 
CC(C)OC(=O)[C@H](CCC(=O)C=[N+]=[N-])NC(=O)OC(OC(=O)C(C)(C)C)C(C)C (mixture of isomers) | 35 |  |  |  |  |  |  |  |  |  | 
[N-]=[N+]=CC(=O)CC[C@H](N)C(=O)O [6-DIAZO-5-OXO-L-NORLEUCINE] |  | 29.9 | 5.15 | 0.464 | 32.5 | 0.017 | 0.005 | 41.2 | 0.46 to 0.531 | 252 | Activity [4]: Active; Activity [6]: Non-Toxic; PPB [7]: 21%; PB [8]: 91%; Activity [9]: Non-Toxic; Activity [10]: Non-Toxic; Activity [11]: Non-Toxic; Activity [12]: Non-Toxic; Activity [17]: Toxic; Activity [18]: Non-Toxic; Activity [20]: Active
CC(C)OC(=O)[C@H](CCC(=O)C=[N+]=[N-])NC(=O)OC(OC(=O)C(C)(C)C)c1ccccc1 (some centres not stated) | 31 | 5.7 | 5.9 | 0.531 | 3.86 | 0.157 | 0.069 | 4.88 | 0.53 | 1100 | Ratio [22]: 0.087; Ratio [23]: 2.07; Kp at 1 h [24]: 1.38
CC(C)OC(=O)[C@H](CCC(=O)C=[N+]=[N-])NC(=O)OC(C)(C)OC(=O)C(C)(C)C | 291 |  |  |  |  |  |  |  |  |  | 
